Measurements from ChEMBL document CHEMBL1153092, “Discovery of novel thieno[2,3-d]pyrimidin-4-yl hydrazone-based inhibitors of cyclin D1-CDK4: synthesis, biological evaluation and structure-activity relationships. Part 2” (Bioorg Med Chem, 2009).
pIC50: −log10 of the molar value. ≈ marks a conversion by molar mass, not a printed value. Calls of active or inactive are those of the source. No cut-off for these calls is given here.

Legend:
Mus musculus [1] = experiment: Toxicity in human HCT116 cells xenografted BALB/c mouse assessed as maximum body weight loss rate at 350 mg/kg, po qd for 4 days measured 5 days post dose; type: organism-based, HCT-116; set-up: dose 350 mg/kg, route oral; conditions: in vivo, 120 h
Summary of the method: (§1)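 HCT116 tumour cells implanted s.c. in right hind limb of male BALB/c-nu/nu mice aged 5 or 6 weeks. Dosing began once tumours averaged 80–100 mm³, with compound in 20% Captisol solution given iv or po once daily for 4 days (qdx4). Tumour volume was measured periodically by caliper and body weight was followed. Maximum inhibition of tumour volume and maximum body weight loss are reported with their day after first dose. Deaths were scored as from toxicity or from tumour, out of 5 mice.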

HCT-116 [2] = experiment: Antitumor activity against human HCT116 cells xenografted in BALB/c mouse assessed as maximum tumor volume inhibition rate at 350 mg/kg, po qd for 4 days measured 6 days post dose; type: functional; summary of the method: as §1
Mus musculus [3] = experiment: Toxicity in human HCT116 cells xenografted BALB/c mouse assessed as maximum body weight loss rate at 300 mg/kg, iv qd for 4 days measured 7 days post dose; type: organism-based, HCT-116; set-up: dose 300 mg/kg, route intravenous; conditions: in vivo, 168 h; summary of the method: as §1
Mus musculus [4] = experiment: Toxicity in human HCT116 cells xenografted BALB/c mouse assessed as mouse mortality at 350 mg/kg, po qd for 4 days; type: organism-based, HCT-116; set-up: dose 350 mg/kg, route oral; conditions: in vivo, 96 h
Summary of the method: (§2)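 HCT116 cells implanted subcutaneously in right hind limb of male BALB/c-nu/nu mice aged 5 or 6 weeks; dosing began once tumours averaged 80–100 mm³. Compound in 20% Captisol solution given iv or po once daily for 4 days (qdx4). Tumour volume measured periodically by caliper. Deaths scored as toxicity deaths/tumour deaths/mice used, n=5 per group.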

[5] = Aqueous solubility of compound; type: physicochemical; conditions: water (aqueous)
[6] = target: Cyclin-dependent kinase 4/cyclin D1 (Homo sapiens, UniProt P11802); experiment: Inhibition of CDK4/Cyclin D1 expressed in Sf9 cells assessed as inhibition of Rb phosphorylation
Sequence of Cyclin-dependent kinase 4/cyclin D1 (P11802 whole entry): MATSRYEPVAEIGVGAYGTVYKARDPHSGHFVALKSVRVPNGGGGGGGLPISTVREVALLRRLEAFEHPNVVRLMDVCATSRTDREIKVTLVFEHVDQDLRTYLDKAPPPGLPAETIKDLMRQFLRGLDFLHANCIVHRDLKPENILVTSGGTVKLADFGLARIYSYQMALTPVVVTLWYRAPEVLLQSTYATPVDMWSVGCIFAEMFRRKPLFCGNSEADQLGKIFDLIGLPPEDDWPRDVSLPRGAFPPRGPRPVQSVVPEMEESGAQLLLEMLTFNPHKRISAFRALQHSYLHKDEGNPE
Sequence of Cyclin-dependent kinase 4/cyclin D1 (P24385 whole entry, further chain): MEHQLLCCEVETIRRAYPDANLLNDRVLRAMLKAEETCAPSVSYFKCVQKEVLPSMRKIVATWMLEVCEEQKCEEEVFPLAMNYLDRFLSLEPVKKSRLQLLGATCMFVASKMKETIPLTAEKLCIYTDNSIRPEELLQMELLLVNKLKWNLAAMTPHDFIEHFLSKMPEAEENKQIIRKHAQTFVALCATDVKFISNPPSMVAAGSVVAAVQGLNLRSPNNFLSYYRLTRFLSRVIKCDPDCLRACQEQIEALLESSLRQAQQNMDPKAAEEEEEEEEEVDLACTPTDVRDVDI
Summary of the method: (§3)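 CDK4/cyclin D1 or CDK2/cyclin E was purified from baculovirus-infected Sf-9 cells. The substrate was bacterial GST-Rb on glutathione-sepharose beads, with [³³P]ATP. Reactions ran 30 min at 30 °C in filter plates, were washed four times and counted. IC₅₀ (µg/mL) came from dose–response curves, as the mean of at least two determinations.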

HCT-116 [7] = experiment: Cell cycle arrest in human HCT116 cells assessed as accumulation at G1 phase at 60 ng/mL after 16 hrs using propidium iodide staining by flow cytometry; type: functional
Summary of the method: (§4)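 HCT116 cells were treated for 16 h with compound at concentrations in ng/mL, with DMSO as control. Cells were then collected and their DNA content was analysed by flow cytometry. The percentages of cells in G0/G1, S and G2/M were quantified.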

HCT-116 [8] = experiment: Antitumor activity against human HCT116 cells xenografted in BALB/c mouse assessed as tumor induced mouse death at 350 mg/kg, po qd for 4 days; type: functional, organism-based; set-up: dose 350 mg/kg; summary of the method: as §1
HCT-116 [9] = experiment: Antitumor activity against human HCT116 cells xenografted in BALB/c mouse assessed as tumor induced mouse death at 300 mg/kg, iv qd for 4 days; type: functional, organism-based; set-up: dose 300 mg/kg; summary of the method: as §1
HCT-116 [10] = experiment: Cytotoxicity against human HCT116 cells after 3 days by MTT assay; type: functional, cell-based; conditions: HCT-116, 72 h
Summary of the method: (§5)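 Cells (PC-6 shown) were kept in RPMI 1640 with 10% FBS and plated on day 0. Compound, serially diluted in DMSO, was added on day 1 at ten concentrations. Viable cells were counted by MTT after 3 days of culture. The 50% growth-inhibition concentration was solved from 100×[(T−T₀)/(C−T₀)]=50, where T₀ is the optical density at time zero.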

[11] = target: Cyclin-dependent kinase 2/cyclin E1 (Homo sapiens, UniProt P24941); experiment: Inhibition of CDK2/Cyclin E expressed in Sf9 cells assessed as inhibition of Rb phosphorylation; summary of the method: as §3
HCT-116 [12] = experiment: Antitumor activity against human HCT116 cells xenografted in BALB/c mouse assessed as maximum tumor volume inhibition rate at 300 mg/kg, iv qd for 4 days measured 9 days post dose; type: functional; summary of the method: as §1
Mus musculus [13] = experiment: Toxicity in human HCT116 cells xenografted BALB/c mouse assessed as mouse mortality at 300 mg/kg, iv qd for 4 days; type: organism-based, HCT-116; set-up: dose 300 mg/kg, route intravenous; conditions: in vivo, 96 h; summary of the method: as §2
PC-6 = experiment: Cytotoxicity against human PC6 cells after 3 days by MTT assay; type: functional, cell-based; conditions: PC-6, 72 h; summary of the method: as §5
[14] = Selectivity for CDK4/Cyclin D1 over CDK2/Cyclin E
Summary of the method: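 Selectivity was calculated as CDK2 IC₅₀ divided by CDK4 IC₅₀, using the Rb-phosphorylation kinase assay values.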

HCT-116 [15] = experiment: Cell cycle arrest in human HCT116 cells assessed as accumulation at G1 phase at 100 ng/mL after 16 hrs using propidium iodide staining by flow cytometry; type: functional; summary of the method: as §4
HCT-116 [16] = experiment: Cell cycle arrest in human HCT116 cells assessed as decrease in accumulation at S phase at 100 ng/mL after 16 hrs using propidium iodide staining by flow cytometry; type: functional, cell-based; summary of the method: as §4
Mus musculus [17] = experiment: Toxicity in human HCT116 cells xenografted BALB/c mouse assessed as mouse mortality at 260 mg/kg, iv qd for 4 days; type: organism-based, HCT-116; set-up: dose 260 mg/kg, route intravenous; conditions: in vivo, 96 h; summary of the method: as §2
HCT-116 [18] = experiment: Cell cycle arrest in human HCT116 cells assessed as decrease in accumulation at G2/M phase at 100 ng/mL after 16 hrs using propidium iodide staining by flow cytometry; type: functional, cell-based; summary of the method: as §4
HCT-116 [19] = experiment: Antitumor activity against human HCT116 cells xenografted in BALB/c mouse assessed as maximum tumor volume inhibition rate at 260 mg/kg, iv qd for 4 days measured 5 days post dose; type: functional; summary of the method: as §1
HCT-116 [20] = experiment: Antitumor activity against human HCT116 cells xenografted in BALB/c mouse assessed as tumor induced mouse death at 260 mg/kg, iv qd for 4 days; type: functional, organism-based; set-up: dose 260 mg/kg; summary of the method: as §1
Mus musculus [21] = experiment: Toxicity in human HCT116 cells xenografted BALB/c mouse assessed as maximum body weight loss rate at 260 mg/kg, iv qd for 4 days; type: organism-based, HCT-116; set-up: dose 260 mg/kg, route intravenous; conditions: in vivo, 96 h; summary of the method: as §1
Mus musculus [22] = experiment: Toxicity in human HCT116 cells xenografted BALB/c mouse assessed as maximum body weight loss rate at 300 mg/kg, iv qd for 4 days measured 1 days post dose; type: organism-based, HCT-116; set-up: dose 300 mg/kg, route intravenous; conditions: in vivo, 24 h; summary of the method: as §1
HCT-116 [23] = experiment: Antitumor activity against human HCT116 cells xenografted in BALB/c mouse assessed as maximum tumor volume inhibition rate at 300 mg/kg, iv qd for 4 days measured 7 days post dose; type: functional; summary of the method: as §1
HCT-116 [24] = experiment: Cell cycle arrest in human HCT116 cells assessed as accumulation at G1 phase at 50 ng/mL after 16 hrs using propidium iodide staining by flow cytometry; type: functional; summary of the method: as §4

Row | SMILES | pIC50 [6] | IC50 (HCT-116 [10]) [µg/mL] | pIC50 [11] | IC50 (PC-6) [µg/mL] | Selectivity ratio [14] | further results
1 | CNCc1ccc(/C=N/Nc2ncnc3sc(C(C)(C)C)cc23)cc1 | 6.97 | 0.056 (≈ 0.158 µM) | 5.72 | 0.044 (≈ 0.124 µM) | 17.9 | Activity (Mus musculus [1]): 16%; inhibition in vivo at 350 mg/kg (HCT-116 [2]): 57%; Activity (Mus musculus [3]): 9.7%; Activity (Mus musculus [4]): Non-toxic; solubility [5]: 783 µg/mL (≈ 2220 µM); Activity (HCT-116 [7]): 57%; Activity (HCT-116 [8]): Active; Activity (HCT-116 [9]): Active; inhibition in vivo at 300 mg/kg (HCT-116 [12]): 54%; Activity (Mus musculus [13]): Non-toxic
2 | CC(C)(C)c1cc2c(N/N=C/c3ccc4c(c3)CNCC4)ncnc2s1 | 7.03 | 0.107 (≈ 0.293 µM) | 6.31 | 0.069 (≈ 0.189 µM) | 5.3 | 
3 | CC(C)(C)c1cc2c(N/N=C/c3ccccc3)ncnc2s1 | 5.71 |  | < 4.19 | 6.54 (≈ 21.1 µM) | > 33 | 
4 | CC(C)N1Cc2ccc(/C=N/Nc3ncnc4sc(C(C)(C)C)cc34)cc2C1 | 6.69 | 0.206 (≈ 0.523 µM) | 5.12 | 0.134 (≈ 0.34 µM) | 37.5 | 
5 | CN(C)Cc1ccc(/C=N/Nc2ncnc3sc(C(C)(C)C)cc23)cc1 | 6.68 | 0.128 (≈ 0.348 µM) | 5.79 | 0.107 (≈ 0.291 µM) | 7.8 | 
6 | CC(C)(C)c1cc2c(N/N=C/c3ccc4c(c3)CNC4)ncnc2s1 | 6.63 | 0.111 (≈ 0.316 µM) | 5.83 | 0.071 (≈ 0.202 µM) | 6.3 | Activity (HCT-116 [15]): 62%; solubility [5]: 2.8 µg/mL (≈ 7.97 µM); Activity (HCT-116 [16]): Active; Activity (Mus musculus [17]): Non-toxic; Activity (HCT-116 [18]): Active; inhibition in vivo at 260 mg/kg (HCT-116 [19]): 61%; Activity (HCT-116 [20]): Active; Activity (Mus musculus [21]): < 0%
7 | CN(C)Cc1cccc(/C=N/Nc2ncnc3sc(C(C)(C)C)cc23)c1 | 7.15 | 0.405 (≈ 1.1 µM) | 5.52 | 0.598 (≈ 1.63 µM) | 42.3 | 
8 | CC(C)(C)c1cc2c(N/N=C/c3ccc(CO)cc3)ncnc2s1 | 5.93 | 0.665 (≈ 1.95 µM) | 6.12 | 0.556 (≈ 1.63 µM) | 0.7 | 
9 | CN(C)Cc1cccc(/C=N/Nc2ncnc3sc(C(C)(C)C)cc23)n1 | 6.82 | 0.419 (≈ 1.14 µM) | 5.42 | 0.381 (≈ 1.03 µM) | 25 | solubility [5]: 44 µg/mL (≈ 119 µM)
10 | CN(C)S(=O)(=O)c1ccc(/C=N/Nc2ncnc3sc(C(C)(C)C)cc23)cc1 | < 4.32 | 1.42 (≈ 3.4 µM) | 5.53 | 2.12 (≈ 5.08 µM) |  | 
11 | CN1Cc2ccc(/C=N/Nc3ncnc4sc(C(C)(C)C)cc34)cc2C1 | 6.58 | 0.088 (≈ 0.241 µM) | 5.56 | 0.05 (≈ 0.137 µM) | 10.4 | 
12 | CN(CCO)Cc1ccc(/C=N/Nc2ncnc3sc(C(C)(C)C)cc23)cc1 | 7.15 | 0.169 (≈ 0.425 µM) | 6.14 | 0.124 (≈ 0.312 µM) | 10.4 | 
13 | CC(C)(C)c1cc2c(N/N=C/c3ccc(CN)cc3)ncnc2s1 | 7.21 | 0.334 (≈ 0.984 µM) | 5.33 | 0.214 (≈ 0.63 µM) | 76.2 | 
14 | CC(C)(C)c1cc2c(N/N=C/c3ccc4c(c3)CCNC4)ncnc2s1 | 6.98 | 0.046 (≈ 0.126 µM) | 5.76 | 0.049 (≈ 0.134 µM) | 16.8 | solubility [5]: 8.5 µg/mL (≈ 23.3 µM); Activity (HCT-116 [9]): Active; Activity (Mus musculus [22]): 2.2%; inhibition in vivo at 300 mg/kg (HCT-116 [23]): 5%; Activity (HCT-116 [24]): 56%; Activity (Mus musculus [13]): Non-toxic
15 | CC(C)(C)c1cc2c(N/N=C/c3ccc(O)cc3)ncnc2s1 | < 4.21 | 0.844 (≈ 2.59 µM) | 4.47 | > 10 |  | 
16 | CC(C)(C)c1cc2c(N/N=C/c3ccc(C(=O)O)cc3)ncnc2s1 | 5.56 | 9.99 (≈ 28.2 µM) | 5.96 | 7.22 (≈ 20.4 µM) | 0.4 | 
17 | COC(=O)c1ccc(/C=N/Nc2ncnc3sc(C(C)(C)C)cc23)cc1 | < 4.27 |  | < 4.27 |  |  | 
